Laboratory results taken from ChEMBL document CHEMBL3232983, “Discovery of 2-iminobenzimidazoles as potent hepatitis C virus inhibitors with a novel mechanism of action” (Eur J Med Chem, 2014).
Calls of active or inactive are those of the source. The calls are words filed in the database; no cut-off is given here.

Tests used:
[1] = test system: Hepatitis C virus; test: Antiviral activity against cell culture derived Hepatitis C virus expressing NS5A-GFP fusion protein infected in human HuH7 cells assessed as infection rate preincubated for 2 hrs followed by viral inoculation measured after 72 hrs by HTS assay; assay type: functional, organism-based, Hepacivirus hominis; settings: Huh-7
Outline: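 Naïve Huh-7 cells were exposed to serially diluted compound and inoculated with cell-culture-adapted HCVcc 2 h later. Infection rate was read at 72 h post-infection. EC50 came from 10-point dose-response curves run in duplicate with quadruplicate measurements, fitted by non-linear regression.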

[2] = Cytotoxicity against human HuH7 cells after 72 hrs by Hoechst 33342 staining-based confocal microscopic analysis; assay type: cell-based, Huh-7
Outline: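 Naïve Huh-7 cells in the HCVcc format were compound-treated for 2 h, then infected. Cytotoxicity was determined at 72 h post-infection. CC50 came from 10-point dose-response curves in duplicate with quadruplicate measurements, fitted by non-linear regression.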

[3] = Half life in human liver microsomes at 2 uM; assay type: ADME
Outline: (§1)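 Compound at 2 µM final (0.02% DMSO) was incubated with 0.5 mg/mL liver microsomes in potassium phosphate buffer. Human microsomes were a mixed-gender pool of 200 donors; rat microsomes were from males. Half-life is reported in minutes.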

[4] = Selectivity index, ratio of CC50 for human HuH7 cells to EC50 for cell culture derived Hepatitis C virus; assay type: toxicity, cell-based, Huh-7; settings: read-out: Ratio CC50/EC50
Outline: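 SI is CC50/EC50. Both values come from the same HCVcc assay in naïve Huh-7 cells: compound added 2 h before HCVcc inoculation, infection and cytotoxicity read at 72 h. Each was derived from 10-point dose-response curves in duplicate with quadruplicate measurements.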

[5] = Half life in rat liver microsomes at 2 uM; assay type: ADME; outline: as §1
[6] = test system: Hepatitis C virus; test: Antiviral activity against Hepatitis C virus infected in human HuH7.5 cells assessed as inhibition of viral RNA replication after 72 hrs; assay type: functional, organism-based; settings: Hepacivirus hominis; Huh-7
Outline: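 Transiently transfected Huh-7.5 producer cells carrying full-length HCV RNA genomes were plated and left overnight at 37 °C. They were then treated with increasing compound concentrations at 37 °C for 48 h and washed. Viral RNA replication and cytotoxicity in the producer cells were read at 72 h post compound treatment. Data were normalized to the 1% DMSO control, set as 0% inhibition.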

[7] = test system: Hepatitis C virus; test: Antiviral activity against Hepatitis C virus infected in human HuH7.5 cells assessed as reduction of secreted infectious viral particles incubated for 48 hrs followed by compound washout measured after 24 hrs; assay type: functional, organism-based; settings: Hepacivirus hominis; Huh-7
Outline: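 Supernatant-transfer (late-stage) assay. Transfected Huh-7.5 producer cells were treated with serially diluted compound at 37 °C for 48 h, then washed. Supernatant was collected 24 h after the wash, clarified by centrifugation and put onto naïve Huh-7 target cells. HCV RNA replication in the target cells was read at 72 h post inoculation and normalized to the 1% DMSO control (0% inhibition).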

[8] = test system: Hepatitis C virus; test: Antiviral activity against Hepatitis C virus pseudotyped lentiviral particle expressing E1/E2 glycoproteins assessed as inhibition of viral attachment and internalization in human HuH7 cells at 3.3 uM preincubated for 1 hr followed by viral inoculation measured after 72 hrs GFP reporter gene assay; assay type: functional, organism-based; settings: Hepacivirus hominis, Huh-7
Outline: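 Huh-7 target cells were pretreated with 3.3 µM compound for 1 h. Supernatants were replaced at 12 h. GFP expression was scored by confocal microscopy at 72 h post inoculation and normalized to 1% DMSO. Triplicates with quadruple measurements (n = 12).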

[9] = test system: Vesicular stomatitis virus; test: Antiviral activity against Vesicular stomatitis virus pseudotyped particle expressing glycoproteins assessed as inhibition of viral attachment and internalization in human HuH7 cells at 3.3 uM preincubated for 1 hr followed by viral inoculation measured after 72 hrs GFP reporter gene assay; assay type: functional, organism-based; settings: Huh-7
Outline: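 Supernatant replaced at 12 h. At 72 h post inoculation, GFP expression was read by confocal microscopy at 20x. Data normalized to 1% DMSO control (0% inhibition). Triplicates with quadruple measurements (n = 12).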

SMILES	EC50 [1]	CC50 at 72 h [2]	half-life at 2 µM [3]	selectivity ratio [4]	half-life at 2 µM [5]	inhibition [6]	Activity [7]	inhibition [8]	inhibition [9]
Br.Cc1cccc2c1n(C)c(=N)n2CCOc1ccc(Cl)cc1	130 nM	15000 nM	> 1 h	115	0.41 h	–	–	–	–
Cn1c(=N)n(Cc2ccc(-c3ccccc3)cc2)c2ccccc21	220 nM	2600 nM	–	11.8	–	–	–	–	–
CCc1ccc(Cn2c(=N)n(C)c3ccccc32)cc1	460 nM	5800 nM	–	12.6	–	–	–	–	–
CCC(=O)Cn1c(=N)n(CCOc2ccc(Cl)cc2)c2ccccc21	2300 nM	8500 nM	–	–	–	–	–	–	–
Br.Cn1c(=N)n(CCOc2ccc(Cl)cc2)c2cc(Cl)ccc21	40 nM	9840 nM	> 1 h	246	> 1 h	–	–	–	–
Br.Cn1c(=N)n(CCOc2ccc(Cl)cc2)c2ccc(Cl)cc21	11 nM	4100 nM	> 1 h	373	> 1 h	–	–	–	–
Br.Cc1ccc2c(c1)n(CCOc1ccc(Cl)cc1)c(=N)n2C	90 nM	10600 nM	> 1 h	118	0.3 h	–	–	–	–
Cn1c(=N)n(CCOc2ccc(-c3ccccc3)cc2)c2ccccc21	200 nM	3400 nM	–	17	–	–	–	–	–
Br.Cc1ccc2c(c1)n(C)c(=N)n2CCOc1ccc(Cl)cc1	1 nM	2900 nM	> 1 h	2900	0.145 h	–	–	–	–
Br.Cn1c(=N)n(CCOc2ccc(Cl)cc2)c2c(Cl)cccc21	9.7 nM	4300 nM	> 1 h	443	0.623 h	–	–	–	–
Cn1c(=N)n(Cc2ccc(C(C)(C)C)cc2)c2ccccc21	170 nM	5900 nM	–	34.7	–	–	–	–	–
Cn1c(=N)n(CC(=O)c2ccc3ccccc3c2)c2ccccc21	340 nM	4500 nM	–	13	–	–	–	–	–
Cn1c(=N)n(CC(=O)c2ccc(Cl)cc2)c2ccccc21	73 nM	20000 nM	–	274	–	–	–	–	–
CCc1ccc(OCCn2c(=N)n(C)c3ccccc32)cc1	50 nM	8900 nM	–	178	–	–	–	–	–
Br.Cn1c(=N)n(CCOc2ccc(Cl)cc2)c2ccccc21	16 nM	7600 nM	> 1 h	475	0.225 h	Active	Dose-dependent effect	Active	inactive
Cn1c(=N)n(CCOc2ccc(C(C)(C)C)cc2)c2ccccc21	45 nM	2800 nM	–	62	–	–	–	–	–
CCc1ccc(C(=O)Cn2c(=N)n(C)c3ccccc32)cc1	380 nM	9500 nM	–	25	–	–	–	–	–
Nc1nc2ccccc2n1CCOc1ccc(Cl)cc1	4000 nM	8900 nM	–	–	–	–	–	–	–
Clc1ccc(OCCN2C3=NCCN3c3ccccc32)cc1	50 nM	20000 nM	–	–	–	–	–	–	–
Cn1c(=NC#N)n(CCOc2ccc(Cl)cc2)c2ccc(Cl)c(Cl)c21	> 20000 nM	> 20000 nM	–	–	–	–	–	–	–
CCc1cn2c3ccccc3n(CCOc3ccc(Cl)cc3)c2n1	6000 nM	20000 nM	–	–	–	–	–	–	–
Br.Cn1c(=N)n(CCOc2ccc(Cl)cc2)c2cccc(Cl)c21	3.3 nM	1500 nM	> 1 h	455	> 1 h	–	–	–	–
Cn1c(=N)n(CC(=O)c2ccc(C(C)(C)C)cc2)c2ccccc21	79 nM	8900 nM	–	113	–	–	–	–	–
